Experiments:
[1] = tested on: Rattus norvegicus; experiment: Mean arterial pressure was measured in conscious rats after intra arterial administration at 40 ug/kg dosage.; format: functional, Artery
Procedure, shortened: (§1)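 Conscious male Sprague-Dawley rats (240-280 g), catheterised under pentobarbital (40 mg/kg), ≥2 h recovery. Saline peptide solutions as intraarterial 100-µL bolus. MAP via pressure transducer, computed as [[…] + diastolic]. ΔMAP = value at 1 min minus mean pretreatment saline zero values (n = 4). Means ± SEM, n ≥ 3.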

[2] = tested on: Rattus norvegicus; experiment: Mean arterial pressure was measured in conscious rats after intra arterial administration at 400 ug/kg dosage.; format: functional, Artery; procedure, shortened: as §1
[3] = tested on: Rattus norvegicus; experiment: Hypertensive potency in conscious rats after intra arterial administration.; format: functional
Procedure, shortened: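 Male Sprague-Dawley rats (240-280 g), conscious; catheters placed under pentobarbital anaesthesia (40 mg/kg) with ≥2 h recovery. Peptides in saline given intraarterially as 100-µL bolus. ΔMAP = posttreatment minus mean pretreatment saline zero values (n = 4).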

[4] = Relative potency measured as ratio of ED50 of NPY to ED50 of analogue; format: functional

Row | Compound | Delta MAP [1] | Delta MAP [2] | ED50 [3] | Ratio [4]
1 | H-YPSKPDNPGEDAPA-OH | <5 | <5 | > 0.4 mg/kg | 
2 | CC[C@H](C)[C@H](NC(=O)[C@H](Cc1ccc(O)cc1)NC(=O)[C@@H](N)Cc1c[nH]cn1)C(=O)N[C@@H](CC(N)=O)C(=O)N[C@@H](CC(C)C)C(=O)N[C@H](C(=O)N[C@H](C(=O)N[C@@H](CCCN=C(N)N)C(=O)N[C@@H](CCC(N)=O)C(=O)N[C@@H](CCCN=C(N)N)C(=O)N[C@@H](Cc1ccc(O)cc1)C(N)=O)[C@@H](C)O)[C@@H](C)CC | <5 | 7 | > 0.4 mg/kg | 
3 | CC[C@H](C)[C@H](NC(=O)[C@H](Cc1ccc(O)cc1)NC(=O)[C@H](Cc1c[nH]cn1)NC(=O)[C@H](CCCN=C(N)N)NC(=O)[C@H](CC(C)C)NC(=O)[C@H](C)NC(=O)[C@H](CO)NC(=O)[C@H](Cc1ccc(O)cc1)NC(=O)[C@H](Cc1ccc(O)cc1)NC(=O)[C@H](CCCN=C(N)N)NC(=O)[C@H](C)NC(=O)[C@H](CC(C)C)NC(=O)[C@H](CC(=O)O)NC(=O)[C@H](CCC(=O)O)NC(=O)[C@H](C)NC(=O)[C@@H]1CCCN1C(=O)[C@H](C)NC(=O)[C@H](CC(=O)O)NC(=O)[C@H](CCC(=O)O)NC(=O)[C@H](C)NC(=O)[C@@H]1CCCN1C(=O)[C@H](CC(N)=O)NC(=O)[C@H](CC(=O)O)NC(=O)[C@@H]1CCCN1C(=O)[C@H](CCCCN)NC(=O)[C@H](CO)NC(=O)[C@@H]1CCCN1C(=O)[C@@H](N)Cc1ccc(O)cc1)C(=O)N[C@@H](CC(N)=O)C(=O)N[C@@H](CC(C)C)C(=O)N[C@H](C(=O)N[C@H](C(=O)N[C@@H](CCCN=C(N)N)C(=O)N[C@@H](CCC(N)=O)C(=O)N[C@@H](CCCN=C(N)N)C(=O)O)[C@@H](C)O)[C@@H](C)CC |  |  |  | 0.7

From ChEMBL document CHEMBL1124417, “Synthesis and hypertensive activity of neuropeptide Y fragments and analogues with modified N- or C-termini or D-substitutions” (1989)
